Screening results as filed in PubChem.
MrgX1 agonist – activates human MrgX1 receptor signaling. hit rate 0.44% among 310,000. B-score at 10 µM. AID 588627. MrgX1-HEK293 cells, Fluo-4 calcium fluorescence, agonist mode; active compounds read high;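 active = calcium response B-score plate-corrected fluorescence ratio at least 3 library SD, with starting fluorescence B-score inside 5 SD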
Target sequence (Q96LB2 whole entry, looked up): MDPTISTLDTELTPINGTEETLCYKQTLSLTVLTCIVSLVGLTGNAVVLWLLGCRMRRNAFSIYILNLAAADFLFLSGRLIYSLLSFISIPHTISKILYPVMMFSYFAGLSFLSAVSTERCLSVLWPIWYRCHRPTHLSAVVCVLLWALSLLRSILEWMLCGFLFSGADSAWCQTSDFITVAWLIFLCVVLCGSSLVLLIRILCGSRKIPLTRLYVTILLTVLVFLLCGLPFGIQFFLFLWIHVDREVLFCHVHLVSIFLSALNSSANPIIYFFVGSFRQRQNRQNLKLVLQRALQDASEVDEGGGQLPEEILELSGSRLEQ
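Material: MrgX1-expressing HEK293 cells; input: 15,000 cells per well; doses: test compound given as first of three sequential additions; schedule: overnight plating before 1 h dye loading; technique: Fluo-4 NW calcium-flux fluorescence, kinetic read; evaluation: baseline-normalised fluorescence change ratio, B-scored; control set: plate-wise positive and negative controls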
RGS4 inh – human RGS4 inhibition; P49798; AID 463165; HEK293 M3R/RGS4 inducible, Fluo-4 calcium flux; active compounds read high; triggered by carbachol at its EC20; hit rate 0.45% among 310,000; B-score at 10 µM;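 active = B-score, a plate-corrected calcium signal, over three deviations above library mean, with baseline fluorescence within five deviations of library mean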;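 note: RGS4 expression induced by doxycycline in cells with stable M3 receptor; B-score is computed from the integrated fluorescence ratio over baseline after carbachol; higher B-score means a larger calcium signal and so more RGS4 inhibition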
Target sequence (P49798 whole entry, looked up): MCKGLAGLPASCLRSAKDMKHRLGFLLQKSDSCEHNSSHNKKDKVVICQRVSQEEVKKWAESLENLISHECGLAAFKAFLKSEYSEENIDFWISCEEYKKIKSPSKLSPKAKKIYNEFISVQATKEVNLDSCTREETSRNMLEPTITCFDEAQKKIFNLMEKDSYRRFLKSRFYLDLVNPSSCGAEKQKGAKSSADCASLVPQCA
MrgX1 antagonist – human MrgX1 receptor antagonism, primary screen; hit rate 1.3% among 310,000; MRGX1-HEK293 calcium flux, Fluo-4, BAM8-22 antagonism; active compounds read low; B-score at 10 µM; Q96LB2;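 active = calcium-response B-score plate-corrected more than 3 library SD below zero, starting fluorescence within 5 deviations, no agonist response on first addition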;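 note: peak minus trough fluorescence over baseline after final BAM8-22 challenge near maximal dose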
MrgX1 PAM – human MrgX1 positive allosteric modulation, primary screen. AID 588675. hit rate 0.63% among 310,000. B-score at 10 µM. MrgX1-HEK293, Fluo-4 calcium flux, FDSS; active compounds read high. Q96LB2;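 active = plate-corrected calcium response at least 3 library SD above typical, normal starting fluorescence, not activating the receptor alone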;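 note: compound read alongside a low EC10 to EC30 dose of BAM8-22 agonist; peak minus trough fluorescence over baseline measured at the second addition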
Hep lipid drop – modulators of hepatic lipid droplet formation | AML12 mouse hepatocytes, oleate lipid droplets, BODIPY imaging | hit rate 0.4% among 240,000 | inhibition, % at 6.5 µM;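 active = lipid droplet intensity inhibited by at least 50%, with more than 500 cells counted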
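Material – AML12 mouse liver cells · Also added – oleate loading, 100 µM · Compound dosing – 6.5 µM single-point dosing · Times – overnight treatment with compound plus oleate · Measured by – fluorescence imaging, 20x objective, two fields per well · Read-out – percent inhibition of filter-corrected integrated lipid droplet intensity per well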
RGS4 act – RGS4 potentiation or activation; HEK293 M3R/inducible RGS4, carbachol calcium flux Fluo4; active compounds read low; B-score at 10 µM; hit rate 0.92% among 310,000;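 active = B-score of the integrated calcium signal more than 4 SD below the library mean, with starting fluorescence not abnormally high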;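 note: negative B-score means reduced calcium response which marks RGS4 activation or potentiation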
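test system = HEK293 cells with stable M3R and inducible RGS4 | schedule = recording 10 s baseline at 1 Hz, 100 s post-agonist | technique = Fluo4-AM (2 µM) calcium-flux fluorescence, kinetic read | measure = Agonist-evoked peak-minus-minimum fluorescence over baseline, integrated ratio, B score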
MrgX1 allo conf – confirmation of human MrgX1 receptor positive allosteric modulators | MrgX1-HEK293, Fluo-4 calcium fluorescence, FDSS | activation (ratio percentage), % at 10 µM | hit rate 13% among 1,200 | AID 602413 | shares compounds with MrgX1 PAM;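 active = ratio at least 3 SD above the weak peptide control, stable starting fluorescence, no direct agonism earlier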;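 note: compound followed by low BAM8-22 agonist challenge near EC20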
HEK293 Ca flux – counter-screen for MrgX1 antagonists: effect in parental HEK293 cells | shares compounds with MrgX1 antagonist | Fluo-4 calcium fluorescence, FDSS | fluorescence ratio F(max-min)/F0 at 10 µM | hit rate 2% among 4,000 | AID 624111;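 active = duplicate-averaged calcium fluorescence ratio at least three times the standard deviation of buffer wells, a nonspecific response in parental cells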
HEK293 Ca counter – MrgX1 allosteric activator counter-screen hit in parental HEK293 cells; parental HEK293 calcium flux, Fluo-4 fluorescence ratio; active compounds read high; hit rate 0.4% among 4,000; fluorescence ratio F(max-min)/F0 at 10 µM; shares compounds with MrgX1 antagonist;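 active = calcium fluorescence ratio, averaged over duplicates, at least 3 SD of the buffer-well ratio, meaning a nonspecific response in receptor-free cells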;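 note: untransfected parental HEK293 lacking MrgX1 used as counterscreen for MrgX1 allosteric activators; fluorescence change taken during the second addition on a kinetic imager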
HEK293 Ca cntr2 – counter-screen for MrgX1 activators: effect in parental HEK293 cells. hit rate 8.7% among 4,000. Fluo-4 calcium fluorescence (FDSS); active compounds read high. AID 624115. fluorescence ratio F(max-min)/F0 at 10 µM. shares compounds with MrgX1 antagonist;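 active = calcium fluorescence ratio at least three times the spread of buffer wells, meaning a non-specific response in parental cells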
Active calls of the source: *; i = inactive; . = not tested or not shown. An excerpt weighted towards active compounds, which were near 3.8% of everything screened.

SMILES	MrgX1 agonist	RGS4 inh	MrgX1 antagonist	MrgX1 PAM	Hep lipid drop	RGS4 act	MrgX1 allo conf	HEK293 Ca flux	HEK293 Ca counter	HEK293 Ca cntr2
NS(=O)(=O)c1ccc(CNC(=O)c2csc3c2CCCC3)cc1	i	i	i	i	-7	i	.	.	.	.
O=C(Nc1ccc([N+](=O)[O-])cc1)c1cccc(S(=O)(=O)Nc2cccnc2)c1	i	i	i	i	-46	i	.	.	.	.
COC(=O)C(NC(C)=O)(Nc1nc2c(C)cc(C)cc2s1)C(F)(F)F (stereo not drawn)	i	i	i	17*	-7	i	i	i	i	i
CCc1cc(/C(Cc2ccccn2)=N\Nc2ccccc2)c(O)cc1O	i	i	i	i	2	i	.	.	.	.
CCOC(=O)C1CCCN(C(=O)c2sc3nc(-c4ccc(F)cc4)cn3c2C)C1 (stereo not drawn)	i	i	i	7.3*	.	i	14%*	i	i	i
O=S(=O)(Nc1ncnc2c1oc1ccccc12)c1ccc(Cl)s1	i	i	i	19*	.	i	i	i	i	i
C/C(=N\NC(=O)CSc1ncccn1)c1ccc2c(c1)OCCO2	i	i	i	i	10	i	.	.	.	.
CNc1nc2[nH]c(=O)c3c(c2s1)OC(N)=C(C#N)C3c1cccc(F)c1 (stereo not drawn)	i	i	i	17*	.	i	i	i	i	i
O=C(c1ccc(C23CC4CC(CC(C4)C2)C3)o1)N1CCOCC1	i	i	i	11*	-2	i	i	i	i	i
CCc1[nH]nc2c1C(c1ccc(C)o1)C(C#N)=C(N)O2 (stereo not drawn)	i	i	i	7.6*	3	i	i	i	i	i
Cc1ccncc1C(N)=O	i	i	i	8.1*	-4	i	i	i	i	i
C/C(=N/OCC(=O)Nc1ccc(C)cc1C)c1cccs1	i	i	i	27*	-1	i	3.9%*	i	i	i
CCC(C)n1c(NC(=O)c2ccccc2)c(C#N)c2nc3ccccc3nc21 (stereo not drawn)	i	i	i	7.9*	.	i	i	i	i	i
O=C(Nc1ccon1)c1ccc(S(=O)(=O)N2CCOCC2)cc1	i	i	i	i	12	i	.	.	.	.
CCCCC1=CC2=C(c3ccco3)C(=O)C(C)(OC(=O)c3ccc(OC)cc3)C(=O)C2=CN1C(CO)CO (stereo not drawn)	i	i	i	i	2	i	.	.	.	.
CC1(C)CC(=O)c2sc(NS(=O)(=O)c3ccccc3)nc2C1	i	i	i	13*	5	i	i	i	i	i
CCCCc1ccc(NC(=S)N2CCCC2)cc1	i	i	i	i	-19	i	.	.	.	.
CCOc1ccc2nc(SCC(=O)N(CCOC)c3c(N)n(Cc4ccccc4)c(=O)[nH]c3=O)[nH]c2c1	i	i	i	i	.	i	.	.	.	.
CCN(c1cccc2ccccc12)S(=O)(=O)c1ccc(Cl)nc1	i	i	i	i	-29	i	.	.	.	.
Cc1ccccc1N1CCN(C2CCCN(C(=O)c3ccccn3)C2)CC1 (stereo not drawn)	i	i	i	i	-1	i	.	.	.	.
COc1ccc(NC(=O)NNC(=O)COc2ccc3ccccc3c2)cc1	i	i	i	i	-5	i	.	.	.	.
